Measurements as given in ChEMBL document CHEMBL1152835, “Synthesis and QSAR modeling of 2-acetyl-2-ethoxycarbonyl-1-[4(4'-arylazo)-phenyl]-N,N-dimethylaminophenyl aziridines as potential antibacterial agents” (2009).
Converted amounts (≈) assume the structure as drawn.

Columns and labels:
Assay type in all cases: functional
Brevundimonas diminuta = test: Antibacterial activities against Pseudomonas diminuta MTCC 3361 after 16 to 24 hrs by twofold serial dilution method
How it was run: (§1)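 Agar twofold serial dilution; compounds from DMF stock. Inoculum about 10⁷ CFU/ml taken from log-phase broth culture. Plates in triplicate, incubated at 37 °C for 16–24 h. Azinomycin run under the same conditions as control drug. MIC = lowest concentration giving no visible growth.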

Staphylococcus aureus = test: Antibacterial activities against Staphylococcus aureus ATCC 2943 after 16 to 24 hrs by twofold serial dilution method; how it was run: as §1
Bacillus subtilis = test: Antibacterial activities against Bacillus subtilis ATCC 6633 after 16 to 24 hrs by twofold serial dilution method; settings: for MIC: Bacillus subtilis, ATCC 6633; how it was run: as §1
Escherichia coli = test: Antibacterial activities against Escherichia coli ATCC 13067 after 16 to 24 hrs by twofold serial dilution method; how it was run: as §1

Row | SMILES | -logMIC (Brevundimonas diminuta) | -logMIC (Staphylococcus aureus) | -logMIC (Bacillus subtilis) | MIC (Bacillus subtilis) [ng/mL] | -logMIC (Escherichia coli)
1 | CCOC(=O)C1(C(C)=O)C(c2ccc(N(C)C)cc2)N1c1ccc(/N=N/c2ccc(C)cc2)cc1 (stereo not drawn) | 4.591 | – | – | – | –
2 | CCOC(=O)C1(C(C)=O)C(c2ccc(N(C)C)cc2)N1c1ccc(/N=N/c2ccc(O)cc2)cc1 (stereo not drawn) | 4.183 | 4.13 | 4.212 | 0.0614 (≈ 0.13 nM) | 4.094
3 | CCOC(=O)C1(C(C)=O)C(c2ccc(N(C)C)cc2)N1c1ccc(/N=N/c2cccc([N+](=O)[O-])c2)cc1 (stereo not drawn) | 4.586 | 4.469 | 4.658 | 0.022 (≈ 0.0438 nM) | 4.399
4 | CCOC(=O)C1(C(C)=O)C(c2ccc(N(C)C)cc2)N1c1ccc(/N=N/c2cccc(Cl)c2)cc1 (stereo not drawn) | 4.412 | 4.329 | 4.46 | 0.0347 (≈ 0.0706 nM) | 4.276
5 | CCOC(=O)C1(C(C)=O)C(c2ccc(N(C)C)cc2)N1c1ccc(/N=N/c2ccc(Cl)cc2)cc1 (stereo not drawn) | 4.348 | 4.276 | 4.39 | 0.0407 (≈ 0.083 nM) | 4.228
6 | CCOC(=O)C1(C(C)=O)C(c2ccc(N(C)C)cc2)N1c1ccc(/N=N/c2cccc(C)c2)cc1 (stereo not drawn) | 4.371 | 4.292 | 4.442 | 0.0361 (≈ 0.0768 nM) | 4.241
7 | CCOC(=O)C1(C(C)=O)C(c2ccc(N(C)C)cc2)N1c1ccc(/N=N/c2cccc(C(=O)O)c2)cc1 (stereo not drawn) | 4.495 | 4.398 | 4.553 | 0.028 (≈ 0.0559 nM) | 4.337
8 | CCOC(=O)C1(C(C)=O)C(c2ccc(N(C)C)cc2)N1c1ccc(/N=N/c2ccc([N+](=O)[O-])cc2)cc1 (stereo not drawn) | 4.524 | 4.445 | 4.586 | 0.0259 (≈ 0.0517 nM) | 4.378
9 | CCOC(=O)C1(C(C)=O)C(c2ccc(N(C)C)cc2)N1c1ccc(/N=N/c2cccc(Br)c2)cc1 (stereo not drawn) | 4.378 | – | – | – | –
10 | CCOC(=O)C1(C(C)=O)C(c2ccc(N(C)C)cc2)N1c1ccc(/N=N/c2ccccc2OC)cc1 (stereo not drawn) | 4.421 | – | – | – | –
11 | CCOC(=O)C1(C(C)=O)C(c2ccc(N(C)C)cc2)N1c1ccc(/N=N/c2ccccc2)cc1 (stereo not drawn) | 4.128 | 4.079 | 4.154 | 0.0701 (≈ 0.154 nM) | 4.046
12 | CCOC(=O)C1(C(C)=O)C(c2ccc(N(C)C)cc2)N1c1ccc(/N=N/c2cccc(O)c2)cc1 (stereo not drawn) | 4.212 | 4.155 | 4.243 | 0.0571 (≈ 0.121 nM) | 4.118
13 | CCOC(=O)C1(C(C)=O)C(c2ccc(N(C)C)cc2)N1c1ccc(/N=N/c2ccc(C(=O)O)cc2)cc1 (stereo not drawn) | 4.444 | 4.357 | 4.495 | 0.032 (≈ 0.0639 nM) | 4.301
14 | CCOC(=O)C1(C(C)=O)C(c2ccc(N(C)C)cc2)N1c1ccc(/N=N/c2cccc(OC)c2)cc1 (stereo not drawn) | 4.54 | 4.431 | 4.607 | 0.0247 (≈ 0.0508 nM) | 4.364
